Data on one compound can be found in ChEMBL document CHEMBL3351588, “Design, synthesis and biological evaluation of N-alkyl or aryl substituted isoindigo derivatives as potential dual cyclin-dependent kinase 2 (CDK2)/glycogen synthase kinase 3β (GSK-3β) phosphorylation inhibitors” (Eur J Med Chem, 2014).

Test [1] deals with K562. The experiment in a line: Induction of apoptosis in human K562 cells assessed as early apoptotic cells level at 30 uM after 24 hrs by Annexin V-FITC/propidium iodide staining based flow cytometry (reference value: […]). The test is classed as functional. In general terms: In flow cytometry, cells or beads pass a laser one at a time.
Test [2] relates to K562. The experiment in a line: Induction of cell morphological changes in human K562 cells assessed as chromatin condensation at 5 to 30 uM after 24 hrs by Hoechst 33342/propidium iodide staining based inverted fluorescence microscopy. The test is classed as functional. The method in brief:
(§1)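 Cells treated for 24 h with 5.0–30.0 μM or with 0.5% DMSO, then collected and washed with PBS. Stained with Hoechst 33342 (5.0 μg/mL, 10 min, 37 °C), then with PI (10.0 μg/mL, 10 min, room temperature, dark). Nuclei scored by fluorescence microscopy as condensed/bright, fragmented, or PI-positive.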

Test [3] concerns K562. The test is described as follows: Induction of cell cycle arrest in human K562 cells assessed as accumulation at G2/M phase at 30 uM after 24 hrs by propidium iodide staining based flow cytometry (reference value: 18.96%). The test is classed as functional.
Test [4] concerns K562. The experiment in a line: Induction of cell cycle arrest in human K562 cells assessed as accumulation at G0/G1 phase at 10 uM after 24 hrs by propidium iodide staining based flow cytometry (reference value: 36.14%). The test is classed as functional.
Test [5] concerns K562. The experiment in a line: Induction of apoptosis in human K562 cells assessed as viable cells level at 30 uM after 24 hrs by Annexin V-FITC/propidium iodide staining based flow cytometry (reference value: 97.64%). The class given is functional. The method in brief:
(§2)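 K562 cells exposed for 24 h or 48 h to 0, 5.0, 10.0, 15.0, 20.0 or 30.0 µM; vehicle DMSO 0.5% v/v. Cells stained with FITC-Annexin V, then counterstained with PI, and analysed by FACScan flow cytometry. Quadrants: Annexin V−/PI− viable; Annexin V+/PI− early apoptotic; Annexin V+/PI+ late apoptotic/necrotic.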

Test [6] has as its system K562. The experiment in a line: Reduction in CDK2 protein expression in human K562 cells at 5 to 30 uM after 24 hrs by Western blotting method. The class given is functional, cell-based. (In general: A western blot detects proteins with antibodies after separation by electrophoresis.)
The subject of test [7] is K562. The test is described as follows: Reduction in beta-catenin protein expression in human K562 cells at 5 to 30 uM after 24 hrs by Western blotting method. The test is classed as functional, cell-based.
For a further test, the system named is A549. The test is described as follows: Cytotoxicity against human A549 cells after 48 hrs by SRB assay. Conditions: A549, 48 h. The class given is functional, cell-based. In outline:
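Cells seeded at 5 × 10³ per well and allowed to attach for 12 h, then exposed to a range of drug concentrations in their own medium for 48 h. Fixed with ice-cold TCA for 1 h at 4 °C, washed, then stained with 0.4% SRB for 30 min at room temperature. IC50 is the mean of three independent experiments.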

Test [8] deals with K562. The test is described as follows: Induction of apoptosis in human K562 cells assessed as late apoptotic cells level at 5 uM after 24 hrs by Annexin V-FITC/propidium iodide staining based flow cytometry (reference value: 0.79%). The class given is functional. In outline:
as §2

Test [9] concerns K562. The test is described as follows: Induction of necrosis in human K562 cells after 24 hrs by Annexin V-FITC/propidium iodide staining based flow cytometry. The test is classed as functional, cell-based. The method in brief: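 Cells exposed to 0, 5.0, 10.0, 15.0, 20.0 or 30.0 μM for 24 h, or 0.5% DMSO. Stained with FITC–Annexin V and PI counterstain, then read by flow cytometry. Annexin V+/PI− scored as early apoptotic; Annexin V+/PI+ scored as late apoptotic/necrotic.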

The subject of test [10] is K562. The test is described as follows: Induction of cell morphological changes in human K562 cells assessed as nuclei compaction at 5 to 30 uM after 24 hrs by Hoechst 33342/propidium iodide staining based inverted fluorescence microscopy. The test is classed as functional. In outline: as §1
For test [11], the system named is K562. The experiment in a line: Induction of cell cycle arrest in human K562 cells assessed as reduction in accumulation at G0/G1 phase after 24 hrs by propidium iodide staining based flow cytometry. The test is classed as functional.

Activity calls are given as the source filed them. The rule behind the calls is not given here.

Usually IC50 stands for the concentration needed to halve the response being measured. Low readings indicate higher potency, high ones lower potency.

In the case of `COc1ccc(N2C(=O)/C(=C3/C(=O)Nc4ccccc43)c3ccccc32)cc1`, the Activity in the test with K562 [1] was 23%; with K562 [3], 11.8%; in the test on K562 [4], 34.81%; in the test with K562 [5], 56.98%; in the test with K562 [8], 1.54%; with K562 [9], “Dose-dependent effect”. Moreover, in the test on K562 [11], the Activity result is “Dose-dependent effect”. Moreover, the result with K562 [2] and in the test on K562 [10] was Active. Moreover, the inhibition result with K562 [6] and in the test on K562 [7] was “Dose-dependent effect” in each case. For the same compound, in the test on A549, the 50% inhibitory concentration (IC50) is 31.9 µM.
